{"source": "ChEMBL document CHEMBL2157991", "about": "“Synthesis and pharmacological evaluation of 2,4-dinitroaryldithiocarbamate derivatives as novel monoacylglycerol lipase inhibitors” (J Med Chem, 2012)", "key": {"[1]": {"test_system": "T1, Monoglyceride lipase (Homo sapiens), Q99685 [C208A]", "T1 sequence (whole entry)": "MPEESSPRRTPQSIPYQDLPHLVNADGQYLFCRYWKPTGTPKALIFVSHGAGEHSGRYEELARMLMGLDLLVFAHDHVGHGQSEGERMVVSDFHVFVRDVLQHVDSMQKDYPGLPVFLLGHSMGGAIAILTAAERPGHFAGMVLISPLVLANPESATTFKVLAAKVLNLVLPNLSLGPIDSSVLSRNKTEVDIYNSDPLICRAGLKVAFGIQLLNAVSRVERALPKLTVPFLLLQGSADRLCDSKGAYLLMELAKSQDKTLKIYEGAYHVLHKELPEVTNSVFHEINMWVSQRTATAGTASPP", "assay": "Inhibition of human MAGL C208A mutant expressed in Escherichia coli", "how_it_was_run": "(§1)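 Homogenates of E. coli expressing wild-type or C201A, C208A, C242A or C208A/C242A mutant MAGL used as enzyme source in the [3H]-2-OG hydrolysis assay; n = 3 in duplicate.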"}, "Monoglyceride lipase": {"target": "T2, Monoglyceride lipase (Homo sapiens, UniProt Q99685)", "T2 sequence (Q99685 whole entry)": "T1 sequence (whole entry) with A208C", "assay": "Inhibition of human recombinant MAGL using [3H]-2-OG as substrate after 10 mins by liquid scintillation counter", "how_it_was_run": "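Purified recombinant hMAGL (5 ng; Tris pH 8.0, 50 mM, 0.1% BSA) with inhibitor in DMSO and [3H]-2-OG (10 μM), 10 min at 37 °C; stopped with ice-cold methanol–chloroform, aqueous-phase radioactivity by liquid scintillation, no-enzyme blanks subtracted; pIC50 from dose–response, mean ± SEM of three experiments in duplicate.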"}, "[2]": {"test_system": "T3, Monoglyceride lipase (Homo sapiens), Q99685 [C208A,C242A]", "T3 sequence (whole entry)": "T1 sequence (whole entry) with C242A", "assay": "Inhibition of human MAGL C208A/C242A mutant expressed in Escherichia coli in presence of DTT"}, "[3]": {"target": "T4, Fatty-acid amide hydrolase 1 (Homo sapiens, UniProt O00519)", "T4 sequence (O00519 whole entry)": "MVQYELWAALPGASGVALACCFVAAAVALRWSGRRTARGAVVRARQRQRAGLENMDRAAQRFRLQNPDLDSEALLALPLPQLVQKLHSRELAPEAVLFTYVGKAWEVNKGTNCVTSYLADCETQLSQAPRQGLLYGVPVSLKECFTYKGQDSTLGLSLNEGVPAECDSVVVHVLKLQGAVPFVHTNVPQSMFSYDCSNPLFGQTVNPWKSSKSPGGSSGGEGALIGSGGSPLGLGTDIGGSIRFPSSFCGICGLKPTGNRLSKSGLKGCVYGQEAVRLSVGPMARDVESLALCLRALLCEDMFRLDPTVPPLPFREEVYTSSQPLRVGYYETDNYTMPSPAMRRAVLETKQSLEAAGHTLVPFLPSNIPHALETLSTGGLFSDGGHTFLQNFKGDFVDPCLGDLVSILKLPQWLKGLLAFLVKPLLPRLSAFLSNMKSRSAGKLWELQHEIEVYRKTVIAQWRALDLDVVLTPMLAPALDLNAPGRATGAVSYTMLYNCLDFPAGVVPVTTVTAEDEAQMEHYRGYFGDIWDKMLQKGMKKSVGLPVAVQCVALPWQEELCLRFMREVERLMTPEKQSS", "assay": "Inhibition of human recombinant FAAH assessed as conversion of [3H]AEA to [3H]ethanolamine after 10 mins by liquid scintillation counter", "how_it_was_run": "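Human recombinant FAAH (6 ng protein, Tris-EDTA) with inhibitor in DMSO; [3H]AEA at 2 μM final, 10 min at 37 °C; stopped with ice-cold methanol–chloroform, [3H]ethanolamine in aqueous layer counted by liquid scintillation, buffer blanks subtracted; pIC50 from dose–response, mean ± SEM of three experiments in duplicate.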"}, "[4]": {"target": "T5, Monoglyceride lipase (Homo sapiens) (UniProt Q99685)", "T5 sequence (whole entry)": "T1 sequence (whole entry) with A208C", "assay": "Inhibition of MAGL at 10^-4.5 to 10^-5 M after 30 mins by liquid scintillation counter in presence of DTT", "how_it_was_run": "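Purified MAGL (3 ng; Tris pH 8.0, 50 mM, 0.1% BSA) preincubated 10 min at room temperature with inhibitor at 10−4.5 and 10−5 M or DMSO; DTT (10−2 M) then added, 15 min at 37 °C, before [3H]-2-OG hydrolysis assay as standard; activity normalized to respective control, n analysed by one-way ANOVA with Bonferroni test.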"}, "[5]": {"target": "T5, Monoglyceride lipase (Homo sapiens)", "assay": "Irreversible inhibition of MAGL at 10^-8.5 M measured after 300 times dilution", "how_it_was_run": "(§2)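 Pure MAGL (105 ng, 20 μL) incubated 30 min at room temperature with inhibitor at 10−3 to 10−6 M or DMSO, then diluted 300-fold in Tris pH 8.0; after 15 min, aliquot assayed with [3H]-2-OG by standard protocol; same nominal post-dilution concentrations also assayed directly; percent of control, one-way ANOVA with Dunnett's test.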"}, "[6]": {"test_system": "T6, Monoglyceride lipase (Homo sapiens), Q99685 [C201A]", "T6 sequence (whole entry)": "T1 sequence (whole entry) with C201A, A208C", "assay": "Inhibition of human MAGL C201A mutant expressed in Escherichia coli", "how_it_was_run": "as §1"}, "[7]": {"target": "T5, Monoglyceride lipase (Homo sapiens)", "assay": "Inhibition of MAGL at 10^-8.5 M after 30 mins by liquid scintillation counter", "how_it_was_run": "as §2"}}, "note": "Substitutions are numbered along the chain they refer to. Active and inactive are the calls of the source. The calls are words filed in the database; no cut-off is given here.", "data": [{"smiles": "CC(C)(C)c1ccc(CN2CCN(C(=S)Sc3ccc([N+](=O)[O-])cc3[N+](=O)[O-])CC2)cc1", "values": [{"measurement": "inhibition", "setting": "[1]", "value": "inactive"}, {"measurement": "IC50", "setting": "Monoglyceride lipase", "value": 155, "unit": "nM"}, {"measurement": "inhibition", "setting": "[2]", "value": "Active"}, {"measurement": "IC50", "setting": "[3]", "value": 1740, "unit": "nM"}, {"measurement": "inhibition", "setting": "[4]", "value": "inactive"}, {"measurement": "inhibition", "setting": "[5]", "value": "Active"}, {"measurement": "inhibition", "setting": "[6]", "value": "Active"}, {"measurement": "inhibition", "setting": "[7]", "value": "inactive"}]}]}
